Columns and labels:
[1] = target: T1, Sodium-dependent dopamine transporter (Rattus norvegicus, UniProt P23977); test: Binding affinity at the Dopamine transporter in rat striata by inhibition of 0.5 nM [3H]WIN-35428 binding
[2] = target: T2, Norepinephrine transporter (Rattus norvegicus, UniProt Q9WTR4); test: Binding affinity at the Norepinephrine transporter in rat frontal cortex by inhibition of 0.5 nM [3H]nisoxetine binding; format: tissue-based
[3] = target: Sodium-dependent serotonin transporter (Rattus norvegicus, UniProt P31652); test: Binding affinity at the Serotonin transporter in rat midbrain by inhibition of 0.5 nM [3H]-paroxetine binding; format: tissue-based
[4] = target: Monoamine transporters; Norepininephrine & dopamine (Rattus norvegicus) (UniProt P23977+Q9WTR4); test: Ratio of IC50 value against NE to that of DA transporters; format: protein assay
Summary of the method: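 Competition binding against 0.5 nM [3H]WIN 35,428 (DA transporter) or 0.5 nM [3H]nisoxetine (NE transporter). The IC50 is the mean ± standard error of three or four experiments, each run in triplicate. Selectivity ratios are NE/DA or 5-HT/DA quotients of the IC50 values.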

[5] = target: Monoamine transporters; serotonin & dopamine (Rattus norvegicus) (UniProt P31652+P23977); test: Ratio of IC50 value against Serotonin transporter to that of dopamine transporter; format: protein assay
[6] = target: T2, Norepinephrine transporter; test: Inhibition of [3H]NE uptake by rat frontal cortex Norepinephrine transporter; format: tissue-based
Summary of the method: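 Rat frontal cortex synaptosomes were used at 10 mg/mL tissue with 5 nM final [3H]norepinephrine and 10 μM pargyline in Krebs phosphate buffer, pH 7.4. Incubation was 3 min at 30 °C, followed by filtration and scintillation counting. Nonspecific uptake was defined with 1 μM desipramine. Three or four experiments were run in triplicate, and Ki was derived by Cheng–Prusoff.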

[7] = target: T1, Sodium-dependent dopamine transporter; test: Inhibition of [3H]DA uptake by rat striatal dopamine transporter
Summary of the method: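 Rat striatal crude synaptosomes were prepared from male Sprague–Dawley rats by 0.32 M sucrose homogenisation and centrifugation at 800g then 2000g. Each tube held 1.5 mg tissue, 0.5 nM [3H]dopamine and 10 μM pargyline in Krebs phosphate buffer, pH 7.4, with dextrose and ascorbate. Incubation was 3 min at 30 °C, followed by filtration and scintillation counting. Nonspecific uptake was defined with 1 μM mazindol. Three or four experiments were run in triplicate, and Ki was derived by Cheng–Prusoff.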

T2 sequence (Q9WTR4 whole entry): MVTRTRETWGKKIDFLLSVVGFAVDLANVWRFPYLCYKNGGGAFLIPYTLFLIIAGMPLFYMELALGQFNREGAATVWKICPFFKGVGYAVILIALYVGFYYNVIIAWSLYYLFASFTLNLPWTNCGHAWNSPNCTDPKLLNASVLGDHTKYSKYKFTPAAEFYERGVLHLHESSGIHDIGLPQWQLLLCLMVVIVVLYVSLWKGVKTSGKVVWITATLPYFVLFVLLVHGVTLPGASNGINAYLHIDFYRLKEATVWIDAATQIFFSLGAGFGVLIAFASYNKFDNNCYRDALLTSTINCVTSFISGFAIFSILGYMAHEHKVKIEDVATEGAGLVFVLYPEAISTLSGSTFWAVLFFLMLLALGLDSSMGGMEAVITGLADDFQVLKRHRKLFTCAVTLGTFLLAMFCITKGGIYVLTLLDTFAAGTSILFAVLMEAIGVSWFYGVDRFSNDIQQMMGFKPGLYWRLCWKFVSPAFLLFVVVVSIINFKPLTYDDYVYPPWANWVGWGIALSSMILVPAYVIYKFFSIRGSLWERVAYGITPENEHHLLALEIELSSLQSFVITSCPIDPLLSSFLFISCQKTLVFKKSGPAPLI
Chain of Sodium-dependent serotonin transporter (P31652 whole entry): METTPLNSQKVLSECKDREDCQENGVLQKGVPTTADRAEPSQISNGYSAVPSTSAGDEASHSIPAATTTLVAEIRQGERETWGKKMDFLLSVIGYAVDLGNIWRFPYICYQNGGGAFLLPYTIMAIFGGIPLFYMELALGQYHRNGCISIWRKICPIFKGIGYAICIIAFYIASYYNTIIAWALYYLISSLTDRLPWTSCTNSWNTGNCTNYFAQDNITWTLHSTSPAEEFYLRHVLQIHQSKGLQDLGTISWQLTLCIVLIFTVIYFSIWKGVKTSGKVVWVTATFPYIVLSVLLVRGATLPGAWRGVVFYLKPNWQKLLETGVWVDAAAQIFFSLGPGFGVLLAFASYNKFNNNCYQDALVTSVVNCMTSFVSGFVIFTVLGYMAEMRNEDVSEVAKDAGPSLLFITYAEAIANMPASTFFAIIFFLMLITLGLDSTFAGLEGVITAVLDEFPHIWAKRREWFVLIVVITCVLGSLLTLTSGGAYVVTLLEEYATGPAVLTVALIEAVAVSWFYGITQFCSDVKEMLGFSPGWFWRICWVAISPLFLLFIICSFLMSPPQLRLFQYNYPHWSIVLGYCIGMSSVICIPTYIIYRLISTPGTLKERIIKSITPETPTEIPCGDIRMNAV
T1 sequence (P23977 whole entry): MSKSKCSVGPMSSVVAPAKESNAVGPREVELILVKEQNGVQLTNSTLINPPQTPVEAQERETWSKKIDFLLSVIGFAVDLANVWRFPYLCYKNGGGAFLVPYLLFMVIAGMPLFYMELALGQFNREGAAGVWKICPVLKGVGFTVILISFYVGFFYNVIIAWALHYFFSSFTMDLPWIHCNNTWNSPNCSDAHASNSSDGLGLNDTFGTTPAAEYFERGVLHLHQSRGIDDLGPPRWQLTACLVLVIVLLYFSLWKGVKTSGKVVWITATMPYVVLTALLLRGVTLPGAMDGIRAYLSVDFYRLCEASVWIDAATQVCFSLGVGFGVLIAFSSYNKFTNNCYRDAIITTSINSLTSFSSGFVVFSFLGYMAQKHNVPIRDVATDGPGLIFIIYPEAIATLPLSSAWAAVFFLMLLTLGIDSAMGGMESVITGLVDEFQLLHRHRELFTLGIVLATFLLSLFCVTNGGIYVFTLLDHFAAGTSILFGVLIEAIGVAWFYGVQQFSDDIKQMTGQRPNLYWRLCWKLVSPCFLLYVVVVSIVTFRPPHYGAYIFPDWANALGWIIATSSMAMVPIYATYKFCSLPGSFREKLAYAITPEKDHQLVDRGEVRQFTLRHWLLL
Chain of Monoamine transporters; serotonin & dopamine (Rattus norvegicus) (P23977 whole entry, looked up): as the sequence (P23977 whole entry) above
Chain of Monoamine transporters; serotonin & dopamine (Rattus norvegicus) (P31652 whole entry, looked up): as the sequence (P31652 whole entry) above

SMILES	IC50 [1]	IC50 [2]	IC50 [3]	Ratio [4]	Ratio [5]	Ki [6]	Ki [7]
CN(C)C(=O)C1C(c2ccc(Cl)cc2)CC2CCC1N2C (centres undefined)	1.38 nM	942 nM	1080 nM	683	782	–	–
Cc1ccc(C2CC3CCC(C2C(=O)Oc2ccccc2C)N3C)cc1 (centres undefined)	23.2 nM	25700 nM	11000 nM	1110	476	–	–
CN1[C@H]2CC[C@@H]1[C@@H](C(=O)N1CCCC1)[C@@H](c1ccc(Cl)cc1)C2	1.38 nM	3950 nM	12400 nM	2860	8980	–	–
Cc1ccc(C2CC3CCC(C2C(=O)N2CCOCC2)N3C)cc1 (centres undefined)	11.7 nM	23600 nM	> 100000 nM	2020	> 8550	–	–
COc1ccc(OC(=O)C2C(c3ccc(C)cc3)CC3CCC2N3C)cc1 (centres undefined)	95.6 nM	3150 nM	82300 nM	33	861	–	–
CN1C2CCC1C(C(=O)N1CCCO1)C(c1ccc(I)cc1)C2 (centres undefined)	0.75 nM	357 nM	130 nM	476	173	–	–
COC(=O)C1C(c2ccc(Cl)c(Cl)c2)CC2CCC1N2C (centres undefined)	0.79 nM	18 nM	3.13 nM	–	4	–	–
CON(C)C(=O)C1C(c2ccc(Cl)cc2)CC2CCC1N2C (centres undefined)	0.85 nM	549 nM	724 nM	646	852	–	–
Cc1ccc(OC(=O)C2C(c3ccc(C)cc3)CC3CCC2N3C)cc1 (centres undefined)	81.2 nM	4100 nM	16000 nM	50	197	–	–
CN(C(=O)C1C(c2ccc(Cl)cc2)CC2CCC1N2C)c1ccccc1 (centres undefined)	45.5 nM	2200 nM	23600 nM	48	519	–	–
CN1[C@H]2CC[C@@H]1[C@@H](C(=O)N1CCCC1)[C@@H](c1ccc(I)cc1)C2	0.37 nM	991 nM	1730 nM	2680	4670	–	–
CN1C2CCC1C(C(=O)N1CCOCC1)C(c1ccc(Cl)cc1)C2 (centres undefined)	2.9 nM	8550 nM	88800 nM	2950	30600	–	–
CON(C)C(=O)C1C(c2ccc(I)cc2)CC2CCC1N2C (centres undefined)	1.08 nM	103 nM	73.9 nM	95	68	–	–
CN1C2CCC1C(C(=O)N1CCC1)C(c1ccc(Cl)cc1)C2 (centres undefined)	6.57 nM	990 nM	814 nM	151	124	–	–
CCCOC(=O)C1C(OC(=O)c2ccccc2)CC2CCC1N2C (centres undefined)	196 nM	6120 nM	4520 nM	31	23	–	–
CN1C2CCC1C(C(=O)N1CCCCC1)C(c1ccc(Cl)cc1)C2 (centres undefined)	6.95 nM	1750 nM	3470 nM	252	499	–	–
CON(C)C(=O)C1C(OC(=O)c2ccccc2)CC2CCC1N2C (centres undefined)	60 nM	3940 nM	28200 nM	66	469	–	–
CN1C2CCC1C(C(=O)N1CCCO1)C(c1ccc(Cl)cc1)C2 (centres undefined)	1.47 nM	1080 nM	2470 nM	736	1680	–	–
Cc1ccc(C2CC3CCC(C2C(=O)OC2CCCC2)N3C)cc1 (centres undefined)	17.8 nM	2630 nM	485 nM	148	27	–	–
Cc1cccc(OC(=O)C2C(c3ccc(Cl)cc3)CC3CCC2N3C)c1 (centres undefined)	9.37 nM	2740 nM	–	293	230	–	–
Cc1ccc(C2CC3CCC(C2C(=O)Oc2ccc(Cl)cc2)N3C)cc1 (centres undefined)	117 nM	9520 nM	42800 nM	81	366	–	–
CN1C2CCC1C(C(=O)Oc1ccc(Cl)cc1)C(c1ccc(Cl)cc1)C2 (centres undefined)	55 nM	4880 nM	16900 nM	89	308	–	–
COC(=O)C1C(c2ccc(Cl)c(C)c2)CC2CCC1N2C (centres undefined)	0.81 nM	36.2 nM	10.5 nM	45	13	–	–
CCOC(=O)C1C(OC(=O)c2ccccc2)CC2CCC1N2C (centres undefined)	195 nM	10000 nM	5800 nM	51	30	–	–
COc1ccc(OC(=O)C2C(c3ccc(Cl)cc3)CC3CCC2N3C)cc1 (centres undefined)	71 nM	1520 nM	19700 nM	21	277	–	–

SMILES	IC50 [1]	IC50 [2]	IC50 [3]	Ratio [4]	Ratio [5]	Ki [6]	Ki [7]
Cc1ccc(C2CC3CCC(C2C(=O)OC2CC2)N3C)cc1 (centres undefined)	1.68 nM	644 nM	–	383	634	–	–
COC(=O)[C@@H]1C2CC[C@H](C[C@@H]1c1ccccc1)N2C	–	–	–	–	–	37.2 nM	49.8 nM
CN1C2CCC1C(C(=O)Oc1ccccc1)C(c1ccccc1)C2 (centres undefined)	76.7 nM	19300 nM	106000 nM	251	1380	–	–
Cc1ccccc1OC(=O)C1C(c2ccc(Cl)cc2)CC2CCC1N2C (centres undefined)	3.91 nM	4780 nM	–	1220	965	–	–
Cc1ccc(OC(=O)C2C(c3ccc(Cl)cc3)CC3CCC2N3C)cc1 (centres undefined)	27.4 nM	1280 nM	–	45	44	–	–
CN1C2CCC1C(C(=O)OCc1ccccc1)C(OC(=O)c1ccccc1)C2 (centres undefined)	257 nM	20800 nM	302 nM	81	1.2	–	–
Cc1ccc(C2CC3CCC(C2C(=O)OC2CCC2)N3C)cc1 (centres undefined)	3.74 nM	4740 nM	2020 nM	1270	540	–	–
CONC(=O)C1C(c2ccc(Cl)cc2)CC2CCC1N2C (centres undefined)	10.7 nM	9910 nM	43700 nM	826	4080	–	–
Cc1ccc(C2CC3CCC(C2C(=O)Oc2cccc(C)c2)N3C)cc1 (centres undefined)	8.19 nM	2140 nM	–	261	639	–	–
CN1C2CCC1C(C(=O)OC1CC1)C(c1ccc(Cl)cc1)C2 (centres undefined)	0.96 nM	235 nM	–	245	175	–	–
COC(=O)C1C(c2ccc(N)c(I)c2)CC2CCC1N2C (centres undefined)	1.35 nM	1330 nM	120 nM	984	89	–	–
CCN(CC)C(=O)C1C(c2ccc(C)cc2)CC2CCC1N2C (centres undefined)	24.7 nM	6220 nM	33900 nM	252	1370	–	–
CN1C2CCC1C(C(=O)Oc1ccc(I)cc1)C(c1ccc(Cl)cc1)C2 (centres undefined)	32.6 nM	968 nM	1230 nM	30	38	–	–
CN1C2CCC1C(C(=O)OCCCc1ccccc1)C(OC(=O)c1ccccc1)C2 (centres undefined)	147 nM	4890 nM	374 nM	33	2.5	–	–
CCN(CC)C(=O)C1C(c2ccc(Cl)cc2)CC2CCC1N2C (centres undefined)	5.48 nM	5530 nM	9430 nM	1010	1730	–	–
CC(C)OC(=O)C1C(OC(=O)c2ccccc2)CC2CCC1N2C (centres undefined)	–	30300 nM	25200 nM	–	–	–	–
CNC(=O)C1C(c2ccc(Cl)cc2)CC2CCC1N2C (centres undefined)	12.4 nM	1580 nM	1310 nM	128	106	–	–
COC(=O)C1C(c2ccc(C)cc2)CC2CCC1N2C (centres undefined)	1.71 nM	60 nM	–	–	–	8.42 nM	7.02 nM
CCC(CC)OC(=O)C1C(c2ccc(C)cc2)CC2CCC1N2C (centres undefined)	19.1 nM	3440 nM	–	180	236	–	–
CN1C2CCC1C(C(=O)OCCc1ccccc1)C(OC(=O)c1ccccc1)C2 (centres undefined)	181 nM	19900 nM	615 nM	110	3.4	–	–
CN1C2CCC1C(C(=O)Oc1ccccc1)C(OC(=O)c1ccccc1)C2 (centres undefined)	112 nM	31000 nM	33700 nM	277	301	–	–
CN(C)C(=O)C1C(OC(=O)c2ccccc2)CC2CCC1N2C (centres undefined)	127 nM	7330 nM	144000 nM	58	1130	–	–
CC(C)OC(=O)C1C(c2ccccc2)CC2CCC1N2C (centres undefined)	85.1 nM	32000 nM	23100 nM	377	272	–	–
CON(C)C(=O)C1C(c2ccc(C)cc2)CC2CCC1N2C (centres undefined)	2.55 nM	442 nM	3400 nM	173	1330	–	–
COC(=O)C1C(c2ccc(Br)cc2)CC2CCC1N2C (centres undefined)	1.69 nM	–	10.6 nM	22	6	–	–

Reference: ChEMBL document CHEMBL1128444 (J Med Chem, 1995)
